Measured values reported in ChEMBL document CHEMBL4261484, “Design, synthesis and anticonvulsant-analgesic activity of new N-[(phenoxy)alkyl]- and N-[(phenoxy)ethoxyethyl]aminoalkanols” (Medchemcomm, 2017).
Activity calls are given as the source filed them.

Experiments:
Mus musculus [1] = assay: Anticonvulsant activity in mouse assessed as protection against maximal electroshock-induced seizures at 100 mg/kg, ip; type: functional, organism-based
Method in brief: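 Mice dosed ip; maximal seizures induced by auricular electroshock (25 mA, 500 V, 50 Hz, 0.2 s). Endpoint: hind-limb tonic extension; animals without it scored protected. Read-out is number protected over number tested.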

Mus musculus [2] = assay: Toxicity in mouse at 100 mg/kg, ip measured during maximal electroshock seizure test; type: organism-based; settings: in vivo
Mus musculus [3] = assay: Toxicity in mouse at 30 mg/kg, ip measured during maximal electroshock seizure test; type: organism-based; settings: in vivo
Mus musculus [4] = assay: Toxicity in mouse at 25 mg/kg, ip measured during maximal electroshock seizure test; type: organism-based; settings: in vivo
Mus musculus [5] = assay: Anticonvulsant activity in ip dosed mouse assessed as protection against maximal electroshock-induced seizures; type: functional
Method in brief: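 Mice were dosed ip. Maximal seizures were induced by auricular electrodes (25 mA, 500 V, 50 Hz, 0.2 s). Absence of hind-limb tonic extension counted as protection. […] Motor impairment was scored on a 10 rpm rotarod, giving TD50 the same way.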

[6] = Neurotoxicity in ip dosed mouse assessed as motor impairment measured for one min by rotarod test; type: toxicity, organism-based; settings: in vivo
Method in brief: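 Mice trained on an accelerating rotarod, then tested at least 24 h later after ip pretreatment, on a rod turning at 10 rpm. Neurotoxicity was scored as failure to stay on the rod for one minute. Read-out is mice impaired over mice tested.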

[7] = Protection index, ratio of TD50 for neurotoxicity in ip dosed mouse by rotarod test to ED50 for anticonvulsant activity in mouse by maximal electroshock seizure test; type: toxicity, organism-based; settings: in vivo, read-out: Ratio TD50/ED50
Mus musculus [8] = assay: Anticonvulsant activity in mouse assessed as current strength required to induce tonic hind-limb extension in 50% of the animals at 10 mg/kg, ip by maximal electroshock seizure threshold test (reference value: 6.05 to 8.13 mA); type: functional
Mus musculus [9] = assay: Anticonvulsant activity in mouse assessed as increase in electroconvulsive threshold at 10 mg/kg, ip by maximal electroshock seizure threshold test relative to control; type: functional
Mus musculus [10] = assay: Anticonvulsant activity in mouse assessed as protection against subcutaneous pentylenetetrazole-induced seizures by measuring latency time of tonic seizures at 100 mg/kg, ip measured for 30 mins post pentylenetetrazole challenge at 0.5 hrs after compound dosing (reference value: 562.8 to 614.9 secs); type: functional
Mus musculus [11] = assay: Anticonvulsant activity in mouse assessed as protection against subcutaneous pentylenetetrazole-induced seizures by measuring latency time of tonic seizures at 30 mg/kg, ip measured for 30 mins post pentylenetetrazole challenge at 0.5 hrs after compound dosing (reference value: 562.8 to 614.9 secs); type: functional
Mus musculus [12] = assay: Anticonvulsant activity in mouse assessed as protection against subcutaneous pentylenetetrazole-induced seizures at 100 mg/kg, ip measured for 30 mins post pentylenetetrazole challenge at 0.5 hrs after compound dosing relative to control; type: functional
Mus musculus [13] = assay: Anticonvulsant activity in mouse assessed as protection against subcutaneous pentylenetetrazole-induced seizures at 30 mg/kg, ip measured for 30 mins post pentylenetetrazole challenge at 0.5 hrs after compound dosing relative to control; type: functional
Mus musculus [14] = assay: Analgesic activity in mouse assessed as time of paw licking during phase 1 at 27 mg/kg, ip measured for 5 mins by formalin test (reference value: 43.89 +/- 6.64 secs); type: functional
Method in brief: (§1)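 Formalin test in mice: 20 μL of 5% formalin injected intraplantarly into the right hind paw. Each mouse was observed alone in a glass beaker for 30 min. Time (s) spent licking or biting the injected paw was recorded at 0–5 min (acute phase) and 15–30 min (inflammatory phase).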

Mus musculus [15] = assay: Analgesic activity in mouse assessed as decrease in time of paw licking during phase 2 at 27 mg/kg, ip measured for 15 to 30 mins by formalin test relative to control; type: functional; design: scale not given: the % may be the effect or the level left; method in brief: as §1
Mus musculus [16] = assay: Toxicity in mouse assessed as effect on spontaneous activity at 27 mg/kg, ip measured for 30 mins by photoresistor actometer relative to control; type: organism-based; settings: in vivo, 0.5 h
Method in brief: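 Mice dosed ip; locomotor activity by photoresistor actometers counting light-beam interruptions. Each mouse was habituated 30 min in a cage, then crossings were counted over a 30 min session. Data are mean ± SEM and % change vs control; unpaired t test.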

Mus musculus [17] = assay: Neurotoxicity in mouse assessed as motor impairment by measuring time of escaping from chimney at 27 mg/kg, ip measured for 60 secs (reference value: 8.87 +/- 1.79 secs); type: toxicity, organism-based; settings: in vivo, 1 min
Method in brief: (§2)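 Mice dosed ip; trained, selected animals placed in a horizontal tube 25 cm long and 2.5 cm in diameter, then tube reversed so mice must climb out backward. Read-outs: escape time (s) ± SEM and % animals losing coordination versus control. Unpaired t test.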

Mus musculus [18] = assay: Neurotoxicity in mouse assessed as motor impairment by measuring loss of coordination at 27 mg/kg, ip measured for 60 secs by chimney test relative to control; type: toxicity, organism-based; settings: in vivo, 1 min; method in brief: as §2
HepG2 [19] = assay: Cytotoxicity against human HepG2 cells assessed as effect on cell viability at 10 to 250 uM after 24 hrs by MTT assay; type: cell-based; settings: hepg2, 24 h
Method in brief: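 HepG2 cells grown in MEM with 10% FBS (37 °C, 5% CO2) and seeded at 1 × 10^4. After overnight culture, exposed to 10–250 μM for 24 h. MTT for 3 h, formazan dissolved, OD 570 nm. Viability is % of control ± SEM from three independent experiments.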

HepG2 [20] = assay: Cytotoxicity against human HepG2 cells assessed as effect on cell viability at 10 to 250 uM after 24 hrs by neutral red assay; type: cell-based; settings: hepg2, 24 h
Method in brief: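 HepG2 cells seeded at 5 × 10^4 per well, then after 24 h given medium with 10–250 μM for 24 h. Viability by neutral red staining, OD 570 nm. Results are % of control ± SEM, three independent experiments.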

[21] = Cytotoxicity against mouse CRL-2541 cells assessed as effect on cell viability at 10 to 250 uM after 24 hrs by MTT assay; type: cell-based

## Cc1ccc(OCCOCCNC(C)CO)c(C)c1 (racemic)
Mus musculus [1]
  Activity: Active
Mus musculus [2]
  Activity: Non-Toxic
Mus musculus [3]
  Activity: Non-Toxic
Mus musculus [4]
  Activity: Non-Toxic
Mus musculus [5]
  ED50: 27.1 mg/kg
[6]
  TD50 at 1 min: 109 mg/kg
[7]
  selectivity ratio: 4.02
Mus musculus [8]
  Activity: 6.76 mA
Mus musculus [9]
  Activity: inactive
Mus musculus [10]
  Time: 1269 s
Mus musculus [11]
  Time: 575.8 s
Mus musculus [12]
  Activity: 117.23%
Mus musculus [13]
  Activity: 2.31%
Mus musculus [14]
  Time: 67.25 s
Mus musculus [15]
  Activity: 83.41%
Mus musculus [16]
  Activity: 68.92%
Mus musculus [17]
  Time: 6 s
Mus musculus [18]
  Activity: 0%
HepG2 [19]
  Activity: Non-Toxic
HepG2 [20]
  Activity: Non-Toxic
[21]
  Activity: Non-Toxic
